Measurements taken from article PMC6811699 (Stem Cells Translational Medicine, 2019).

Tests used:
[1] = test system: induced sensory neuron cells (iSNs); assay: High-content imaging, neurite length analysis; format: cell-based, human; conditions: 48 hours, 0.01–10 μM, treated 24 hours after seeding
In short: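 iSNs from blood-derived neural precursors, specified (DAPT, SU5402, CHIR99021) then matured (BDNF, GDNF, NGF, NT-3, ascorbic acid, forskolin), reseeded to 96-well plates; dosed 24 h later, 10-fold dilutions, 0.01–10 μM, 0.1% DMSO final, quadruplicate wells, 48 h.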

[2] = read-out: Reported neurite length IC50; literature values; cited from earlier work
iSNs = assay: Calcium imaging; format: cell-based, human; conditions: iSNs from adult nonmobilized PB, 30 μM α,β-meATP
In short: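 Mature iSNs were loaded with Fluo‑4‑AM for 1 hour at room temperature, then de‑esterified for 45 minutes. They were washed and kept in Hanks' balanced salt solution with 25 mM HEPES and 5.5 mM glucose. Agonists diluted in this buffer were applied at final 30 μM α,β‑meATP or 1 μM capsaicin to day‑7 iSNs in 96‑well plates. Peak calcium flux was recorded by epifluorescence microscopy with a xenon arc lamp.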

[3] = test system: induced sensory neuron cells (iSNs); assay: Resazurin reduction cell viability assay; format: cell-based; conditions: Homo sapiens, 48 h, read-out: Detected cell viability IC50
In short: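 iSNs were specified and matured, reseeded into 96‑well plates, and dosed 24 hours later. Compounds were given as four 10‑fold dilutions, 0.01–10 μM final, with 0.1% DMSO final, in quadruplicate wells, for 48 hours. Medium was then replaced with 10 μg/ml resazurin in snMat medium for 2 hours at 37°C, 5% CO₂. Fluorescence was read at 544/590 nm. There were three biological replicates, reported as mean ± SEM, and IC50 came from the dose–response.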

patients = conditions: cited from earlier work

Row | SMILES | effect on neurite length / neurite degeneration [1] | IC50 [2] | cytosolic calcium response (iSNs) | IC50 [3] | NP incidence (patients) | Neurotoxic dose in patients (patients)
1 | COc1cc([C@@H]2c3cc4c(cc3[C@@H](O[C@@H]3O[C@@H]5CO[C@@H](C)O[C@H]5[C@H](O)[C@H]3O)[C@H]3COC(=O)[C@H]23)OCO4)cc(OC)c1O [Etoposide] | reduced neurite length in the absence of cytotoxicity | 360 nM |  |  |  | 
2 | Nc1ncnc2c1ncn2[C@@H]1O[C@H](COP(=O)(O)CP(=O)(O)OP(=O)(O)O)[C@@H](O)[C@H]1O [α,β‐meATP, α,β‐methylene‐ATP] |  |  | robust elevation of cytosolic calcium |  |  | 
3 | CC[C@]1(O)C[C@H]2CN(CCc3c([nH]c4ccccc34)[C@@](C(=O)OC)(c3cc4c(cc3OC)N(C=O)[C@H]3[C@@](O)(C(=O)OC)[C@H](OC(C)=O)[C@]5(CC)C=CCN6CC[C@]43[C@@H]65)C2)C1 [Vincristine] | reduced neurite length in the absence of cytotoxicity |  |  | 600 nM | Up to 20% | 5–15 mg/m^2
4 | N.N.[Cl][Pt][Cl] [Cisplatin] | reduced neurite length in the absence of cytotoxicity | > 100000 nM |  |  | 70–100% | 
5 | CC(=O)O[C@H]1C(=O)[C@@]2(C)[C@H]([C@H](OC(=O)c3ccccc3)[C@]3(O)C[C@H](OC(=O)[C@H](O)[C@@H](NC(=O)c4ccccc4)c4ccccc4)C(C)=C1C3(C)C)[C@]1(OC(C)=O)CO[C@@H]1C[C@@H]2O [Taxol, Paclitaxel] | reduced neurite length in the absence of cytotoxicity | 5.6 to 10 nM |  | 7400 nM |  | 
6 | CC(C)C[C@H](NC(=O)[C@H](Cc1ccccc1)NC(=O)c1cnccn1)B(O)O [Bortezomib] | neurite degeneration only at the highest tested concentrations | > 100000 nM |  | 1000 nM | 20–30% | 30 mg/m^2
